Assay [1] concerns Staphylococcus aureus. Nature of the assay: Antibacterial activity against Staphylococcus aureus ATCC 29213 infected in C57BL6 mouse keratitis model assessed as log reduction in bacterial burden at 0.5 % administered 4 times daily at 2 hrs interval for 1 day. It is filed as functional. The method, boiled down:
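C57BL6 mice, 6–8 weeks, 20–30 g, four per group, anesthetized with ketamine/xylazine. Right cornea scratched (three 1 mm cuts), 10 μL of 6×10^8 CFU/mL S. aureus ATCC 29213 in PBS applied topically. From day 1, 0.5% drug in PBS (12 mM, pH 7.2) given 4 times at 2 h intervals. Corneas homogenized in 0.9% NaCl/0.25% BSA, diluted, plated in duplicate on TSA, 48 h at 35 °C.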

Assay [2] has as its system Staphylococcus aureus. In words: Ratio of MIC for Staphylococcus aureus ATCC 29213 after […] passages to MIC for Staphylococcus aureus ATCC 29213. The format is functional. The method, boiled down: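 Serial passage. Initial MIC was determined against S. aureus ATCC29213 by broth microdilution. Bacteria from duplicate tubes at 0.5× MIC were diluted to ~5 × 10^5 CFU/mL for the next MIC round. Each round was incubated at 35 °C for 24 h and the fold increase in MIC recorded. Gatifloxacin and norfloxacin served as comparators. Repeated for 17 passages, biological replicates.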

The source made the active and inactive calls. The rule behind the calls is not given here.

In the case of `C[C@H]1COc2c(N3CCN(C)CC3)c(F)cc3c(=O)c(C(=O)O)cn1c23`, in assay [1], the outcome was Active.
Turning to `COc1c(N2CCNC(C)C2)c(F)cc2c(=O)c(C(=O)O)cn(C3CC3)c12` (stereo not drawn) [GATIFLOXACIN], the Ratio in assay [2] is reported as 64.
Still for that read-out and setting: under `CCn1cc(C(=O)O)c(=O)c2cc(F)c(N3CCNCC3)cc21` [NORFLOXACIN] stands 128.

These data come from ChEMBL document CHEMBL4011638, “Semisynthetic Flavone-Derived Antimicrobials with Therapeutic Potential against Methicillin-Resistant Staphylococcus aureus (MRSA)” (J Med Chem, 2017).
